The text below walks through data of ChEMBL document CHEMBL1121582, “Structure-activity relationship of diphenylthiourea antivirals” (1980).

Broadly, the inhibition is the percentage by which the read-out fell short of the control.

Holding throughout (type): functional
In test [1] the test system is Poliovirus 1. In words: Antiviral activity was evaluated in vitro against human poliovirus as inhibition zone in agar-diffusion plaque-inhibition test. Summed up: (§1)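 FL cell monolayers were infected with virus (adsorption 60 min at 20 °C) at a dose giving semiconfluent plaques in 24-48 h at 37 °C. Cells were overlaid with 1% agar in Eagle medium with 10% heated calf serum. 0.1 mL of compound, usually a 2-4% solution, went into 6 mm glass cylinders set in the agar. A second overlay held 0.02% neutral red. Plaque-inhibition and cytotoxicity zone diameters (mm) were read using 3-5 cylinders in at least two dishes. Grading: -, ≤5 mm; ±, 6-10; +, 11-20; ++, ≥20.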

A short description of test [2]: Antiviral activity was evaluated in vitro against human poliovirus as antiviral affect in agar-diffusion plaque-inhibition test - => inhibition diameter < = 5 mm. In a few lines: as §1
On the technique in general: Agar diffusion results depend on both activity and mobility in agar.

In test [3] the test system is Poliovirus 1. In words: Antiviral activity was evaluated in vitro against human poliovirus as toxicity zone in agar-diffusion plaque-inhibition test. Summed up: as §1
The species entered for test [4] is Homo sapiens. Nature of the test: Antiviral activity was evaluated in vitro against human ECHO virus as antiviral affect in agar-diffusion plaque-inhibition test (+/- =>inhibition, diameter 6-10 mm). In a few lines: as §1
Test [5] is filed under the species Homo sapiens. In words: Antiviral activity was evaluated in vitro against human Coxsackie virus as antiviral affect in agar-diffusion plaque-inhibition test (+/- => inhibition, diameter 6-10 mm). Summed up: as §1
Test [6] in a line: cells. The settings on record: Homo sapiens.
Test [7] can be described thus: cells. The settings on record: Homo sapiens. The source holds these as a separate data set.
A short description of test [8]: Antiviral activity was evaluated in vitro against human Coxsackie virus as toxicity zone in agar-diffusion plaque-inhibition test. In a few lines: as §1
A short description of test [9]: Antiviral activity was evaluated in vitro against human ECHO virus as toxicity zone in agar-diffusion plaque-inhibition test. Summed up:
as §1

For test [10], the species on record is Homo sapiens. In words: Antiviral activity was evaluated in vitro against human Coxsackie virus as antiviral affect in agar-diffusion plaque-inhibition test (- =>inhibition, diameter < = 5 mm). In a few lines: (§2)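 FL cell monolayers in 90 mm dishes infected with virus dose giving semiconfluent plaques (adsorption 60 min, 20 °C), then 1% agar overlay in Eagle MM with 10% heated calf serum. Compound, 0.1 mL of usually 2-4% ethanol solution, was placed in 6 mm glass cylinders set in the agar. Concentrations were preliminarily checked as well-tolerated by the cells. Incubation was 24-48 h at 37 °C, followed by a second overlay of 1.5% agar with 0.02% neutral red. Read-out was the diameter of the plaque-inhibition zone and the cytotoxicity zone, using 3-5 cylinders per compound in ≥2 dishes. Scoring: - Δϕ ≤5 mm; ± 6-10; + 11-20; ++ ≥20 mm.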

A short description of test [11]: Antiviral activity was evaluated in vitro against human ECHO virus as antiviral affect in agar-diffusion plaque-inhibition test (- => inhibition, diameter < = 5 mm). Summed up: as §2
Test [12] in a line: Antiviral activity was evaluated in vitro against human poliovirus as antiviral affect in agar-diffusion plaque-inhibition test (- => inhibition, diameter < = 5 mm). In a few lines: as §1
Test [13] is described as follows: cells. The settings on record: Homo sapiens. The source holds these as a separate data set.
Test [14] is filed under the species Homo sapiens. Nature of the test: Antiviral activity was evaluated in vitro against human Coxsackie virus as antiviral affect in agar-diffusion plaque-inhibition test(- => inhibition, diameter < = 5 mm). In a few lines:
as §1

For test [15], the species on record is Homo sapiens. In words: Antiviral activity was evaluated in vitro against human ECHO virus as antiviral affect in agar-diffusion plaque-inhibition test(- => inhibition, diameter < = 5 mm). Summed up: as §1
Test [16] is filed under the species Homo sapiens. In words: Antiviral activity was evaluated in vitro against human Coxsackie virus as antiviral affect in agar-diffusion plaque-inhibition test (- => inhibition, diameter < = 5 mm). In a few lines:
as §2

The species named for test [17] is Homo sapiens. Nature of the test: Antiviral activity was evaluated in vitro against human Coxsackie virus as antiviral affect in agar-diffusion plaque-inhibition test (- => inhibition diameter < = 5 mm). In a few lines:
as §2

The species entered for test [18] is Homo sapiens. In words: Antiviral activity was evaluated in vitro against human poliovirus as antiviral affect in agar-diffusion plaque-inhibition test (- => inhibition diameter < = 5 mm). Summed up: as §1
The species named for test [19] is Homo sapiens. Nature of the test: Antiviral activity was evaluated in vitro against human ECHO virus as antiviral affect in agar-diffusion plaque-inhibition test (- => inhibition diameter < = 5 mm). Summed up: as §2
The species named for test [20] is Homo sapiens. In words: Antiviral activity was evaluated in vitro against human poliovirus as antiviral affect in agar-diffusion plaque-inhibition test(- => inhibition, diameter < = 5 mm). In a few lines:
as §1

For test [21], the species on record is Homo sapiens. In words: Antiviral activity was evaluated in vitro against human poliovirus as antiviral affect in agar-diffusion plaque-inhibition test (+/- => inhibition, diameter = 6-10 mm). Summed up:
as §1

The species entered for test [22] is Homo sapiens. Nature of the test: Antiviral activity was evaluated in vitro against human ECHO virus as antiviral affect in agar-diffusion plaque-inhibition test (+ => inhibition diameter = 11-20 mm). Summed up: as §1

Regarding `NC(N)=S` [THIOUREA], the Inhibition zone in test [1] amounted to 26 mm. Also, the Antiviral effect entry in [2] was “Not toxic”. The molecule also yielded a Toxicity zone in [3] of 22 mm.

For `O=C(Nc1ccccc1)Nc1ccc(O)cc1`, in [1], the Inhibition zone came out at 0 mm. Further, the Antiviral effect result in test [2] was “Not toxic”. Also, the Toxicity zone in test [3] amounted to 0 mm.

The molecule `Oc1cccc(/N=C(\S)Nc2cccc(O)c2)c1` registered an Inhibition zone in [1] of 26.7 mm. Also, the Antiviral effect entry in test [4] and in test [5] was “+/-” in each case. Besides, the values for the Toxicity zone in test [3], in test [8] and in [9] were 11.4 mm, 33.3 mm and 29 mm, respectively. The same molecule yielded an inhibition at 100 µM in test [6] of 73.5%. Also, testing at 200 µM in test [7] gave an inhibition of 89%.

Molecule `Nc1cccc(O)c1` [3-AMINOPHENOL] registered an Inhibition zone in [1] of 0 mm. Further, in [2], the Antiviral effect entry is “Not toxic”. In addition, the Toxicity zone in [3] was 0 mm.

Turning to `Oc1ccccc1/N=C(/S)Nc1ccccc1`, the Antiviral effect result in test [10], in test [11] and in test [12] was “Not toxic” each time.

Regarding `Nc1ccc(/N=C(\S)Nc2ccc(N)cc2)cc1`, the Inhibition zone in [1] is 0 mm. Further, the Antiviral effect result in [2] was “Not toxic”. The same molecule showed a Toxicity zone in test [3] of 0 mm.

In test [1], `Oc1cccc(N/C(S)=N/c2ccccc2)c1` showed an Inhibition zone of 33 mm. Also, the Toxicity zone in [3] worked out at 15.8 mm. This molecule also showed an inhibition at 200 µM in [7] of 99.9%. Further, in [13], 100 µM produced 99.4% inhibition.

In test [1], `Nc1ccccc1NC(=O)Nc1ccccc1` showed an Inhibition zone of 0 mm. Also, in [2], the Antiviral effect entry is “Not toxic”. The Toxicity zone in test [3] came out at 0 mm.

`Nc1ccccc1/N=C(/S)Nc1ccccc1` gave an Inhibition zone in test [1] of 28 mm. Also, the Toxicity zone in test [3] was 9 mm; in [8], 41 mm; in test [9], 37 mm. Also, the Antiviral effect result in test [14] and in test [15] was “Not toxic” each time. The same molecule gave an inhibition at 200 µM in test [7] of 98.7%.

In test [1], `CC(=O)Nc1cccc(O)c1` [METACETAMOL] displayed an Inhibition zone of 0 mm. The molecule also had a Toxicity zone in test [3] of 0 mm. In test [12], the Antiviral effect entry is “Not toxic”.

For `O=C(O)c1ccccc1/N=C(/S)Nc1ccccc1`, the Antiviral effect result in test [16] was “Not toxic”.

In turn, `Nc1ccc(N/C(S)=N/c2ccccc2)cc1` came in with an Inhibition zone in test [1] of 0 mm. For the same molecule, the Toxicity zone in test [3] was determined as 0 mm. In addition, the Antiviral effect entry in test [17], in [18] and in test [19] was “Not toxic” each time.

Turning to `O=C(O)c1ccc(N/C(S)=N/c2ccccc2)cc1`, the Antiviral effect entry in test [16], in test [11] and in [12] was “Not toxic” throughout.

In turn, `O=C(Nc1ccccc1)Nc1ccccc1O` showed an Inhibition zone in test [1] of 36.2 mm. In test [3], the Toxicity zone amounted to 32 mm. Besides, in test [12], the Antiviral effect entry was “Not toxic”.

For `Oc1ccc(/N=C(\S)Nc2ccc(O)cc2)cc1`, the Antiviral effect result in test [20] is “Not toxic”. In [1], this molecule had an Inhibition zone of 0 mm. This molecule yielded a Toxicity zone in [3] of 0 mm.

In [1], `Nc1cccc(N/C(S)=N/c2ccccc2)c1` yielded an Inhibition zone of 28.3 mm. Also, the Toxicity zone in test [3] came out at 18 mm; in test [8], 16.7 mm; in test [9], 20 mm. Moreover, in [7], the inhibition at 200 µM stood at 100%.

As for `Oc1ccc(N/C(S)=N/c2ccccc2)cc1`, the Antiviral effect entry was “+/-” in test [21] and “Not toxic” in [11].

`O=C(O)c1ccc(N/C(S)=N/c2ccccc2)cc1O` came in with an Inhibition zone in [1] of 36.1 mm. In test [3], this molecule came in with a Toxicity zone of 17.9 mm. Also, the inhibition at 200 µM in [7] was 99.9%.

Regarding `O=C(Nc1ccccc1)Nc1cccc(O)c1`, the Inhibition zone in test [1] worked out at 13.3 mm. The values for the Toxicity zone in test [3], in [8] and in test [9] were 7.3 mm, 6.5 mm and 6.5 mm, respectively. For the same molecule, the Antiviral effect entry in [21], in test [14] and in [15] was “Not toxic” throughout. Also, at 100 µM the inhibition in test [6] was 66.3%. The same molecule registered an inhibition at 200 µM in test [7] of 96.3%.

`Nc1ccc(NC(=O)Nc2ccccc2)cc1` yielded an Inhibition zone in test [1] of 0 mm. Further, in test [2], the Antiviral effect entry was “Not toxic”. This molecule returned a Toxicity zone in test [3] of 0 mm.

`Nc1ccccc1/N=C(\S)Nc1ccccc1N` registered an Inhibition zone in test [1] of 53.7 mm. Also, the Antiviral effect result in [22] is “Not toxic”; in test [5], “+/-”. For the same molecule, the Toxicity zone in test [3] amounted to 39.4 mm; in test [8] it was 34 mm; in test [9], 43.5 mm.

In [1], `Nc1cccc(NC(=O)Nc2ccccc2)c1` showed an Inhibition zone of 0 mm. In addition, the Antiviral effect entry in test [2] is “Not toxic”. The Toxicity zone in [3] turned out to be 0 mm.

In the case of `O=C(O)c1cccc(N/C(S)=N/c2ccccc2)c1`, the Antiviral effect result in test [16], in [11] and in test [12] was “Not toxic” each time.
